NOD2 RIPK2 PPI = inhibitors of human NOD2-RIPK2 interaction | O43353 | CHO BLA complementation NOD2-RIPK2, CCF4 ratio | inhibition, % at 4.98 µM | actives 0.38% (n = 360,000); in the data active = inhibition above about 21%;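 note: 0% = vehicle only and 100% = reference blocker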
MC4R ag barr = agonists of human melanocortin 4 receptor (MC4R) beta-arrestin. P32245. AID 540308. U2OS MC4R beta-arrestin complementation, luminescence; percent of melanotan II response, DMSO zero. activation, % at 8.9 µM. actives 0.98% (n = 360,000);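 active = activation above a per-plate cutoff, the mean activation of sample wells on that plate plus 3 SD, cut at about 8% in these data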
TLR9-MyD88 inh = TLR9-MyD88 interaction inhibition. Q9NR96+Q99836. CHO BLA complementation TLR9-MyD88, CCF4 FRET ratio. inhibition, % at 4.98 µM. actives 0.21% (n = 340,000). AID 504734;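 active = inhibition above the mean over all tested compounds plus 3 SD, cut at about 21% in these data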;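 note: 0% = DMSO only wells and 100% = clavulanate BLA inhibitor control wells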
Target sequence (Q99836 whole entry, looked up): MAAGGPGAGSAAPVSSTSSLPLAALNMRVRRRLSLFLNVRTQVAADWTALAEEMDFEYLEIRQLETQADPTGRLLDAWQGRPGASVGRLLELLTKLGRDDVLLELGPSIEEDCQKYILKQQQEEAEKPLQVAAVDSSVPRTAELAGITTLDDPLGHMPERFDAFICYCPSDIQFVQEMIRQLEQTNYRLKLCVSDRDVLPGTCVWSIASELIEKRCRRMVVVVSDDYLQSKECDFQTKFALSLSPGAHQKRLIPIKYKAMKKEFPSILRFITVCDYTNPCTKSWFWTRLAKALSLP
Target sequence (Q9NR96 whole entry, looked up): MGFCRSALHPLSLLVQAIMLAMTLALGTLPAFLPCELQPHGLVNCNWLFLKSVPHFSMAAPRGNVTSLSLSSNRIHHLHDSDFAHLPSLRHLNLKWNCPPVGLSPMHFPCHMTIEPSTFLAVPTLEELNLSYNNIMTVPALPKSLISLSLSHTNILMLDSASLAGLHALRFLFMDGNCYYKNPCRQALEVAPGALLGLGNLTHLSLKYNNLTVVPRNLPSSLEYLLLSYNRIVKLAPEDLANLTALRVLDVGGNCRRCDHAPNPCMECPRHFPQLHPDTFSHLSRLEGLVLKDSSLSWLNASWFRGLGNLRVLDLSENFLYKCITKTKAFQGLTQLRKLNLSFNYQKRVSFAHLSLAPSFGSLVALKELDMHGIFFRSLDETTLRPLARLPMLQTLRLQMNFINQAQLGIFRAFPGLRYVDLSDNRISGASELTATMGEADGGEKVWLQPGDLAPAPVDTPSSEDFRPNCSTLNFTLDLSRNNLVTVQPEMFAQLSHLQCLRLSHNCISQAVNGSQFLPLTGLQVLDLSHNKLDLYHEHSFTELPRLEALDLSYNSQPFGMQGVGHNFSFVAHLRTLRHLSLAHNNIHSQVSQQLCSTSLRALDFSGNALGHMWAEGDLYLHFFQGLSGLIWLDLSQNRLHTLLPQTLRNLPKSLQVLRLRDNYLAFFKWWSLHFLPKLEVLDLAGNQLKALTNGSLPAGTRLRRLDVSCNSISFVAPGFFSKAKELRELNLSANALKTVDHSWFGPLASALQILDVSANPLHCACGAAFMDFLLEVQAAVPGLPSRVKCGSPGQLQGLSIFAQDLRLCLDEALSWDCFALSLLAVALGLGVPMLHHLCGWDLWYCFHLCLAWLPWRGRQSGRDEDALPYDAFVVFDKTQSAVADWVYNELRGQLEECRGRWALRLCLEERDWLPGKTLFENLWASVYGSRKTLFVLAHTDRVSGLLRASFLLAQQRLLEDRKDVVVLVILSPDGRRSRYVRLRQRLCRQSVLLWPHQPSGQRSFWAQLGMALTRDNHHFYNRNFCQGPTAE
MC4R antag cAMP = blocks human MC4R cAMP signaling; P32245; MC4R-expressing cells, MTII-stimulated cAMP, LANCE TR-FRET; inhibition, % at 6.5 µM; actives 0.48% (n = 360,000);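 active = inhibition above its plate's cutoff, the mean of tested wells on that plate plus 3 SD, cut at about 29% in these data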;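 note: 0% = Melanotan II alone and 100% = Melanotan II plus saturating MCL0020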
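Assay system: U2OS cells stably expressing human melanocortin 4 receptor (MC4R) / Dosing: 6.5 µM / Timing: compound 30 min, challenge 1 h, detection 1 h / Measured by: Eu-cAMP/anti-cAMP TR-FRET, emission 671 nm / Replicates: singlicate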
TLR4 MyD88 comp = blocks binding of human TLR4 to MyD88. O00206+Q99836. HeLa CL3-4 TLR4/MyD88 BLA complementation, FRET ratio. inhibition, % at 8.4 µM. actives 0.18% (n = 200,000); in the data active = inhibition above about 25%;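 note: 0% = vehicle and 100% = reference inhibitor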
MC4R barr ag = human MC4R beta-arrestin agonism confirmation | shares compounds with MC4R ag barr | U2OS MC4R beta-arrestin recruitment, luminescence; scaled DMSO 0%, Melanotan II 100% | activation, % at 8.9 µM | actives 31% (n = 2,400) | AID 602192;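 active = mean activation across replicates above the hit cutoff set in the earlier primary screen, cut at about 8% in these data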
MOR DOR agonist = OPRM1-OPRD1 heterodimer agonism counter-screen; shares compounds with MC4R ag barr; U2OS PathHunter beta-arrestin, beta-gal luminescence; percent of deltorphin B response, DMSO zero; actives 5.8% (n = 2,400); activation, % at 9.2 µM; AID 602194;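 active = mean activation across replicates exceeds the hit threshold derived in the earlier primary screen, cut at about 18% in these data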;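 note: 100% = deltorphin B at 0.9 µM final and 0% = DMSO alone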
Numbers without * were called inactive; / = no result given. Only some compounds are listed: those with a hit (about 1.8% of all), similar ones and a draw of the others.

SMILES | NOD2 RIPK2 PPI | MC4R ag barr | TLR9-MyD88 inh | MC4R antag cAMP | TLR4 MyD88 comp | MC4R barr ag | MOR DOR agonist
O=C(CCCN1C(=O)/C(=C\c2cccs2)SC1=S)NNC(=O)c1ccncc1 | -3 | 0 | 16 | -3 | 2 | / | /
C/C(=N/NC(=O)Nc1ccccc1)c1ccc(C)cc1 | -10 | 11* | -8 | 2 | -10 | -1 | 3
CCCCCCCCNS(=O)(=O)CCNCCc1ccccc1 | 0 | 10.0* | 5 | 4 | / | 16* | 6
COc1ccc(C)cc1S(=O)(=O)N(C)CC(=O)N1CCCC1 | 7 | -1 | 0 | 5 | / | / | /
Nc1c(C(=O)NCc2ccc3c(c2)OCO3)nnn1Cc1cccc(F)c1 | -6 | -1 | 4 | 1 | / | / | /
COc1ccc(C2c3ccc(O)cc3Oc3ncn4nc(-c5ccccn5)nc4c32)cc1 (centres undefined) | 0 | 49* | 2 | 3 | / | 9.5* | 10
Nc1c(C(=O)NCc2ccc3c(c2)OCO3)nnn1Cc1ccc(Br)cc1 | -1 | 18* | 3 | -5 | / | 7 | 10
Cc1cccc(C(=O)OCC(=O)Nc2c(C)n(C)n(-c3ccccc3)c2=O)c1O | 2 | 0 | -8 | 6 | / | / | /
Cc1ccc(C(C)(C)C)cc1S(=O)(=O)N1CC(=O)Nc2ccccc21 | -3 | 2 | -2 | -6 | / | / | /
COCC(C)NC(=O)C1c2ccccc2Oc2ccccc21 (centres undefined) | -6 | -1 | -7 | 8 | / | / | /
CC(OC(=O)Cc1ccc(F)cc1)C(=O)NCc1ccc2c(c1)OCO2 (centres undefined) | 2 | -3 | -1 | 9 | / | / | /
COc1ccc2ccc(O)c(CN(C)CC(=O)Nc3ccccc3C(F)(F)F)c2c1 | 9 | 13* | 7 | 14 | / | 7 | 10
COC(=O)c1ccccc1NC(=O)C1CC(c2ccccc2O)=NO1 (centres undefined) | -13 | 14* | -11 | 6 | -9 | -2 | 4
Cc1ccc(C(C)C)c(OCc2nn(CC(=O)c3ccc(OC(F)F)cc3)c3[n+]2CCCCC3)c1 | -10 | 20* | -3 | 16 | 10 | 14* | 25*
O=C(Nc1ccccc1)C(c1ccccc1)c1ccccc1 | 15 | 0 | 5 | 12 | / | / | /
CCc1ccc(CNC(=O)C2CCCN(c3nnc(C)c4c(C)n(-c5ccccc5)nc34)C2)cc1 (centres undefined) | 4 | 19* | -1 | 13 | / | 2 | 3
O=C(Nc1ccc(Br)cc1)C(c1ccccc1)c1ccccc1 | -6 | 11* | -11 | 4 | -11 | 4 | 7
CCOC(=O)c1ccc(Nc2nc(-c3cccnc3)nc3ccccc23)cc1 | -1 | 57* | 3 | 11 | -13 | 0 | 7
Cc1ccc2c(c1)CCCN2CC(=O)Nc1cccc(S(=O)(=O)N2CCCC2)c1 | 2 | -4 | 4 | 6 | / | / | /
O=C(O)CCN1C(=O)/C(=C/c2cn(-c3ccccc3)nc2-c2cccs2)SC1=S | -3 | 27* | 1 | 9 | 9 | 1 | 2
CCOC(=O)c1sc2nc(NC(=O)C3CC3)sc2c1C | 4 | 3 | 13 | 9 | 4 | / | /
Cc1ccc(C)c(C(=O)COC(=O)CCN2C(=O)C3C4CCC(C4)C3C2=O)c1 (centres undefined) | -2 | -3 | 0 | 0 | / | / | /
COc1ccc(-c2cc(C#N)nc(Oc3ccc(Cl)cc3)n2)cc1 | -1 | 11* | -6 | 2 | -8 | 2 | 3
COc1cc(/C=N/O)ccc1Oc1cnccn1 | 1 | 1 | -4 | 8 | / | / | /
O=C(Nc1ccc(Cl)cn1)c1cc2c(s1)-c1ccccc1OC2 | -7 | 9.8* | -6 | 7 | / | 8.3* | 3
SMILES | NOD2 RIPK2 PPI | MC4R ag barr | TLR9-MyD88 inh | MC4R antag cAMP | TLR4 MyD88 comp | MC4R barr ag | MOR DOR agonist
COc1ccc(-c2onc(C)c2-c2ccc(C(=O)OC(C)C)o2)c(O)c1 | -5 | 12* | -1 | 14 | -2 | 7 | 9
O=C(Nc1ccc(Br)cn1)c1cccc2ccccc12 | 9 | 0 | 9 | -19 | / | / | /
Cc1ccccc1C(=O)O/N=C(\N)c1ccncc1 | -1 | -2 | 4 | -4 | -6 | / | /
COc1ccc(C(=O)C(C)OC(=O)CNC(=O)c2ccco2)cc1 (centres undefined) | -10 | 0 | 0 | 7 | / | / | /
S=c1[nH]nc(COc2ccccc2)n1/N=C/c1c(Cl)cccc1Cl | 2 | 11* | 1 | 6 | / | 2 | 4
CC(C)(C)c1ccc(/C=N/NC(=O)Cc2c[nH]c3ccccc23)cc1 | -17 | 10* | 8 | -1 | -9 | 5 | 11
CN1CC(=O)N(CC(=O)Nc2cc(Cl)cc(Cl)c2)C1=O | 0 | -2 | -9 | 5 | 4 | / | /
COc1cc(OC)cc(C(=O)Nc2cc(NC(=O)c3ccco3)ccc2OC)c1 | -3 | 2 | 2 | -6 | 0 | / | /
C=C(C)c1cccc(C(C)(C)NC(=O)NCc2ccc(OC)cc2)c1 | -9 | 17* | -16 | 1 | 5 | 1 | 5
O=C(Nc1cc(Cl)ccn1)C1(c2ccccc2)CC1(Cl)Cl (centres undefined) | -15 | 11* | -4 | 10 | / | 4 | 9
C=CCNC(=S)N1CCN(c2ncc(C(F)(F)F)cc2Cl)CC1 | -10 | 0 | -3 | 4 | / | / | /
Cc1ccc(Cc2cnc(NC(=O)CN3CCOCC3)s2)cc1Cl | 0 | -1 | 4 | 6 | -1 | / | /
N/C(=N\c1nc2ccccc2o1)NC(=O)c1cccc(Br)c1 | -1 | -2 | / | 9 | / | / | /
O=C(NCc1cc(Cl)cc(Cl)c1)c1ccc2nc([C@@H]3O[C@H](CO)[C@H](O)[C@H](O)[C@H]3O)[nH]c2c1 | -2 | 0 | / | 2 | / | / | /
O=C(CSc1nnc(CNC(=O)c2cccs2)o1)Nc1ccc(Cl)cc1 | 2 | -1 | 2 | -3 | / | / | /
NC(=O)c1ccsc1NC(=O)COC(=O)Cc1ccccc1Cl | -1 | -1 | -10 | -6 | / | / | /
Cc1cc(C)cc(NC(=O)CSc2cc(C(=O)c3nccn3C)c3ccccc3n2)c1 | 5 | 9.8* | -5 | 14 | 2 | 3 | 8
C/C(=N\NC(=O)Nc1ccccc1)c1ccc2ccccc2c1 | -4 | 21* | -5 | 0 | -9 | 4 | 6
COc1ccc(NC(=O)c2cccs2)cc1NC(=O)c1ccco1 | -3 | -2 | 2 | 6 | -4 | / | /
FC(F)(F)c1cccc(NC(=S)Nc2ccc(Cl)c(Cl)c2)c1 | -7 | 3 | / | -6 | / | / | /
O=C(COc1ccccc1Cl)Nc1ccc2oc(=O)ccc2c1 | -4 | 12* | -1 | -4 | / | 7 | 6
O=C(c1ccc2[nH]c(=O)c(=O)[nH]c2c1)N1CCN(c2ccccc2)CC1 | -6 | 2 | 0 | -2 | / | / | /
